Results: ChEMBL document CHEMBL3632616, “Fluorination Patterning: A Study of Structural Motifs That Impact Physicochemical Properties of Relevance to Drug Discovery” (J Med Chem, 2015)
Converted amounts (≈) assume the structure as drawn.

Tests used:
[1] = Intrinsic clearance in rat liver microsomes assessed per mg of protein; type: ADME; settings: read-out: CLH
How it was run: (§1)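 Compound incubated with liver microsomes (human for line 2, rat for line 3) and its concentration followed at up to 8 successive time points. Intrinsic pseudo-first-order decay rate constant (Clint) taken from linear regression of those concentrations and normalised to microsomal protein. Upper and lower bounds are 95% confidence levels from the regression.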

[2] = Lipophilicity, Log P of the compound; type: physicochemical; settings: octanol/water
[3] = Intrinsic clearance in human liver microsomes assessed per mg of protein; type: ADME; settings: read-out: CLH; how it was run: as §1
[4] = Aqueous solubility of the compound at pH 6.5; type: physicochemical

Row | microsomal CLint [1] [µL/min/mg] | logP [2] | microsomal CLint [3] [µL/min/mg] | solubility [4] [µM] | SMILES
1 | 584 | 3 | 321 | 115 (≈ 24.1 µg/mL) | CC(F)(F)CCc1c[nH]c2ccccc12
2 | 290 | 3.1 | 410 | 30 (≈ 6.4 µg/mL) | FC(F)(F)CCc1c[nH]c2ccccc12
3 | 492 | 2.8 | 245 | 277 (≈ 58 µg/mL) | FCC(F)CCc1c[nH]c2ccccc12 (stereo unspecified)
4 | – | 2.8 | – | – | C[C@@H](F)[C@H](F)Cc1c[nH]c2ccccc12 (racemic)
5 | – | 2.8 | – | – | C[C@H](F)[C@H](F)Cc1c[nH]c2ccccc12 (racemic)
6 | – | 2.7 | – | – | FC[C@@H](F)[C@H](F)Cc1c[nH]c2ccccc12 (racemic)
7 | – | 2.7 | – | – | FC[C@H](F)[C@H](F)Cc1c[nH]c2ccccc12 (racemic)

Second part, the molecule before the results:

Row | SMILES | microsomal CLint [1] [µL/min/mg] | logP [2] | microsomal CLint [3] [µL/min/mg] | solubility [4] [µM]
8 | CCCc1c[nH]c2ccccc12 | 182 | 3.3 | 513 | 200 (≈ 31.8 µg/mL)
9 | FCCCc1c[nH]c2ccccc12 | – | 2.8 | – | –
10 | FC(F)CCc1c[nH]c2ccccc12 | 294 | 2.9 | 372 | –
11 | FCC(F)Cc1c[nH]c2ccccc12 (stereo unspecified) | 142 | 2.5 | 212 | > 1720
12 | CC(F)(F)Cc1c[nH]c2ccccc12 | 226 | 2.8 | 508 | 820 (≈ 160 µg/mL)
13 | CCC(F)(F)Cc1c[nH]c2ccccc12 | 644 | 3.1 | 271 | 182 (≈ 38.1 µg/mL)
